# Experimental data: article PMC2832854 (NeuroImage, 2009)
# Several values for one entry are separate records, joined by “and”; a condition that tells them apart may be missing. Equal values may be shown once. Read-outs that look alike come from different tables or passages of the source.
# Key:
# [1] = system: TSPO; type: binding, human; settings: for Specific Binding: single radioligand concentration normalized to 0.5 nM, displacer PBR28; for Ki: read-out: KI of PBR28, displacement of [3H]PK 11195, mean ± SD
# [2] = target: ABCC1 (Homo sapiens, UniProt P33527); assay: Substrate specificity: radioligand accumulation in MCF-7 / MCF-7/VP16 cells; type: cell-based; settings: 5 nM radioligand
# ABCC1, sequence (P33527 whole entry): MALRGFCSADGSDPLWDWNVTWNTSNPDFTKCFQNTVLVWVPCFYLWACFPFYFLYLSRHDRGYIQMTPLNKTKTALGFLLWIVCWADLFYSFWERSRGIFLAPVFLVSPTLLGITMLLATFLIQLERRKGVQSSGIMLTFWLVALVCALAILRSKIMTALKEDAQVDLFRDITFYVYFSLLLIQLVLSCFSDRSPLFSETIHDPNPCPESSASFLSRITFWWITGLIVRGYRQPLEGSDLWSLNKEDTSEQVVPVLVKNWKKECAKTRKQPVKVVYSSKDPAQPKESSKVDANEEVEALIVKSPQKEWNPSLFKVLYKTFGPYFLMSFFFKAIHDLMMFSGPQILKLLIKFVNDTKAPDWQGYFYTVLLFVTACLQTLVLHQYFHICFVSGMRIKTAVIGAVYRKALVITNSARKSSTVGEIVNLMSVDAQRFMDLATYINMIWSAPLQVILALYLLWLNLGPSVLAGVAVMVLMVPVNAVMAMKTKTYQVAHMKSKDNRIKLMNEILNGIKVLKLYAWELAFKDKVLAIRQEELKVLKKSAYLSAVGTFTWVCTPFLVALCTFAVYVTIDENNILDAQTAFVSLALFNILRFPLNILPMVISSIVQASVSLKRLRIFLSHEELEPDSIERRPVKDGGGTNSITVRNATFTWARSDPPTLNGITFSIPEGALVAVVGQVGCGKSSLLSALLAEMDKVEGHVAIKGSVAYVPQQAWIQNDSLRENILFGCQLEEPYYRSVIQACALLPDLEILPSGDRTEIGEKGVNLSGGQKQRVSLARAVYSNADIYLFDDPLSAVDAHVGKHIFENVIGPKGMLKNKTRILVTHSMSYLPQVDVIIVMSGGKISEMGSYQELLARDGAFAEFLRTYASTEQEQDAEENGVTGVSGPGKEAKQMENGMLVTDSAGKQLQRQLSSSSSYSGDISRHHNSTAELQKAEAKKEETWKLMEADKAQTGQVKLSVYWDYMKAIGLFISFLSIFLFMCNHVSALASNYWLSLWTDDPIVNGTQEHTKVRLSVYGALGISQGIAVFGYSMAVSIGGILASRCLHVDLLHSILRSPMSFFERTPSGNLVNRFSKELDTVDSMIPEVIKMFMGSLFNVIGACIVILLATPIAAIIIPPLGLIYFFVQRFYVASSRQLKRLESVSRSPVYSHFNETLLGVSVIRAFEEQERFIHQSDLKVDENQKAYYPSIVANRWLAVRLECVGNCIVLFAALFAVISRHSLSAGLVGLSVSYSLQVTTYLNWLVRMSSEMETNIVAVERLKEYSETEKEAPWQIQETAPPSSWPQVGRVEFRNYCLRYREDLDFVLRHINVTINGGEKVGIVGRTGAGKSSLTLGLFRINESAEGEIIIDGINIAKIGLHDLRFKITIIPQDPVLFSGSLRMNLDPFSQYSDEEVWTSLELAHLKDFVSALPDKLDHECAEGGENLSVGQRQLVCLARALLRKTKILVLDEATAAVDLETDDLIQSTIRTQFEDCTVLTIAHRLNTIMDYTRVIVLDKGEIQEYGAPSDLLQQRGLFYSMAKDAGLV
# [3] = target: ABCB1 (P-glycoprotein) (Homo sapiens, UniProt P08183); type: cell-based; settings: 5 nM radioligand
# ABCB1 (P-glycoprotein), sequence (P08183 whole entry): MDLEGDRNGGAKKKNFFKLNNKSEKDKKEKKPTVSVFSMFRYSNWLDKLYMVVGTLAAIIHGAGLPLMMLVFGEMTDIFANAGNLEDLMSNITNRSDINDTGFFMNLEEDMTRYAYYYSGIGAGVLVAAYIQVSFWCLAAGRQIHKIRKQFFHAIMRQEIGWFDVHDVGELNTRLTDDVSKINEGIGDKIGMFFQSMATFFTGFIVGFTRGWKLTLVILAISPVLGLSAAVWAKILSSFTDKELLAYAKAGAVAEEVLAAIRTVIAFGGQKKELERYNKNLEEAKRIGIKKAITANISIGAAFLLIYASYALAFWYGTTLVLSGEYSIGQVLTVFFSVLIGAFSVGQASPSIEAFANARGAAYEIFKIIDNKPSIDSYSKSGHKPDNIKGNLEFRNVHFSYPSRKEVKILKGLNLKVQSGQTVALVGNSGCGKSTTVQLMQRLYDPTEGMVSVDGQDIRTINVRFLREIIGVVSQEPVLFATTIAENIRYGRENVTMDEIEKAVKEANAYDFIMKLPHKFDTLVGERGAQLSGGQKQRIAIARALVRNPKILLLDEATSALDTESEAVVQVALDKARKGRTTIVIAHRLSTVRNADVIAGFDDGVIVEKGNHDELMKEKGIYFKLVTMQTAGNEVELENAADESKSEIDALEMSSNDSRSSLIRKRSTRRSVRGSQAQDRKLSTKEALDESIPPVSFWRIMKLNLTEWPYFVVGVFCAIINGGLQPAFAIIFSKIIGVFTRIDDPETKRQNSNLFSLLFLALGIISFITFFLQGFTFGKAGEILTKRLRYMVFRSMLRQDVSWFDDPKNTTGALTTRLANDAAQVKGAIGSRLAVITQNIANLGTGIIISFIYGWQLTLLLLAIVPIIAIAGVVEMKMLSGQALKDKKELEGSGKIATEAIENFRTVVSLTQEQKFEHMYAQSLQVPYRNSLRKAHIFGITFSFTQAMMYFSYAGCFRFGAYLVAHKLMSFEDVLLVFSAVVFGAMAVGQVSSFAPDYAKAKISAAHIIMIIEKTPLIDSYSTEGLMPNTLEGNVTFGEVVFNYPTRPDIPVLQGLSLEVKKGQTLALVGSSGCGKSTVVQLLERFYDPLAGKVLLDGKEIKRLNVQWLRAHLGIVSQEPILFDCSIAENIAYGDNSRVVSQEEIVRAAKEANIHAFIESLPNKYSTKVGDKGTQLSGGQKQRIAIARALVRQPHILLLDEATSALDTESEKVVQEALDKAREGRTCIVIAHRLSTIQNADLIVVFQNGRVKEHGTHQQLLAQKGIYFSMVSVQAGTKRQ
# [4] = target: T1, ABCG2 (Homo sapiens, UniProt Q9UNQ0); assay: Substrate specificity: radioligand accumulation in H460 / H460/MX20 cells; type: cell-based; settings: 5 nM radioligand
# T1 sequence (Q9UNQ0 1-655): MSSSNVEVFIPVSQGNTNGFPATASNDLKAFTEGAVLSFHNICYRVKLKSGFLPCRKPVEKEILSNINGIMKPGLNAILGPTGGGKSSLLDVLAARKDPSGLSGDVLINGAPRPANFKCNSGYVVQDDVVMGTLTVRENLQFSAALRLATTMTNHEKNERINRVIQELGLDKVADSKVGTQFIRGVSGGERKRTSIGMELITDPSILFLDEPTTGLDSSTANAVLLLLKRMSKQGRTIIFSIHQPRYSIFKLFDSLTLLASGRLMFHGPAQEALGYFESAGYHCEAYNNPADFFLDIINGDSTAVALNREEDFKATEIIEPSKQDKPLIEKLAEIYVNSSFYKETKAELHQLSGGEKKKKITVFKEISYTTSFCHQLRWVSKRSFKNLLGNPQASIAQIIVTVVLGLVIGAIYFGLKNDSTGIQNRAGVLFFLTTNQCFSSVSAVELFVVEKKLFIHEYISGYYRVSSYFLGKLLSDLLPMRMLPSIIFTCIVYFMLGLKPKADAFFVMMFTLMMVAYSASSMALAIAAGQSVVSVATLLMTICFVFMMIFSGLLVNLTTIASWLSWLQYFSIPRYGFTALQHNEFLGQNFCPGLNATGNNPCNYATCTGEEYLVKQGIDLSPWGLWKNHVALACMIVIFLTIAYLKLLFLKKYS
# [5] = system: TSPO; settings: cited from earlier work
# [6] = system: 18 kDa translocator protein (TSPO); assay: Human whole-body PET imaging, organ uptake in binders and non-binders; type: in vivo; settings: for Organ uptake (area under time-activity curve): 5 to 20 min
# [7] = system: TSPO; type: in vivo, rhesus monkeys (Macaca mulatta); settings: for Decrease of area under the curve by pre-blockade: 0 to 120 min, nonradioactive PBR28; for Time at which uptake declined to 50% of peak: after pre-blockade
# Method in brief: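 Two male rhesus monkeys (13.2 ± 2.1 kg) each had two scans. The baseline scan followed i.v. 11C-labelled TSPO radioligand (276 ± 8 MBq, posterior tibial vein). The second followed unlabelled TSPO ligand 5 mg/kg i.v. given 30 min before radioligand (277 ± 21 MBq). 2D dynamic whole-body PET covered 4 segments, head to upper thigh, in 22 frames (75 s–15 min) over 120 min. Organ SUV curves were integrated over 5–20 and 0–120 min.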
# [8] = system: TSPO; type: in vivo, rhesus monkeys
# [9] = target: TSPO; settings: read-out: KI to monkey brain, ref Briard et al., 2008; cited from earlier work
# [10] = system: TSPO; settings: 0 to 120 min, ref Imaizumi et al., 2008, cited from earlier work
# [11] = saturation curve, homologous displacement, binders
compound,measurement,setting,value
CCC(C)N(C)C(=O)c1cc2ccccc2c(-c2ccccc2Cl)n1 (stereo not shown) [[^3H]PK 11195],Bmax,[1]; [11],10.4 ± 7.1 pmol / mg protein
same,Bmax,"[1]; saturation curve, homologous displacement, non-binders",15.1 ± 12.0 pmol / mg protein
same,Specific Binding,[1]; binders,1.3 ± 0.5 pmol / mg protein
same,Substrate for transporter,[2],neither [^3H]PK 11195 nor [^3H]PBR8 was a substrate
same,Substrate for transporter,[3],neither [^3H]PK 11195 nor [^3H]PBR8 was a substrate
same,Substrate for transporter,[4],neither [^3H]PK 11195 nor [^3H]PBR8 was a substrate
CC[C@@H](C)N([11CH3])C(=O)c1cc2ccccc2c(-c2ccccc2Cl)n1 [[^11C]-(R)-PK 11195],Share of uptake in monkey brain that is specific (displaceable),"[5]; without correction for peripheral clearance, ref Petit-Taboue et al., 1991",about 50%
same,Organ uptake (area under time-activity curve),"[6]; brain, binders (n = 5)",18.8 ± 1.0 SUV • min
same,Organ uptake (area under time-activity curve),"[6]; brain, non-binders (n = 5)",17.5 ± 2.0 SUV • min
same,Organ uptake (area under time-activity curve),"[6]; heart, binders (n = 5)",59.8 ± 4.9 SUV • min
same,Organ uptake (area under time-activity curve),"[6]; heart, non-binders (n = 5)",48.8 ± 2.8 SUV • min
same,Organ uptake (area under time-activity curve),"[6]; kidney, binders (n = 5)",63.8 ± 3.2 SUV • min
same,Organ uptake (area under time-activity curve),"[6]; kidney, non-binders (n = 5)",60.7 ± 12.3 SUV • min
same,Organ uptake (area under time-activity curve),"[6]; lung, binders (n = 5)",25.6 ± 3.7 SUV • min
same,Organ uptake (area under time-activity curve),"[6]; lung, non-binders (n = 5)",18.7 ± 2.5 SUV • min
same,Organ uptake (area under time-activity curve),"[6]; spleen, binders (n = 5)",65.6 ± 9.3 SUV • min
same,Organ uptake (area under time-activity curve),"[6]; spleen, non-binders (n = 5)",53.4 ± 11.4 SUV • min
same,Decrease of area under the curve by pre-blockade,[7]; brain,14%
same,Area under the time-activity curve,"[7]; brain, 5 to 20 min, baseline",28.2 SUV • min
same,Area under the time-activity curve,"[7]; brain, 5 to 20 min, pre-blocked with PBR28 5 mg/kg i.v.",29.1 SUV • min
same,Time at which uptake declined to 50% of peak,[7]; brain,30 min
same,Area under the time-activity curve,"[7]; heart, 5 to 20 min, baseline",75.1 SUV • min
same,Area under the time-activity curve,"[7]; heart, 5 to 20 min, pre-blocked with PBR28 5 mg/kg i.v.",33.6 SUV • min
same,Decrease of area under the curve by pre-blockade,[7]; kidney,30%
same,Area under the time-activity curve,"[7]; kidney, 5 to 20 min, baseline",166.3 SUV • min
same,Area under the time-activity curve,"[7]; kidney, 5 to 20 min, pre-blocked with PBR28 5 mg/kg i.v.",60.5 SUV • min
same,Decrease of area under the curve by pre-blockade,[7]; lung,31%
same,Area under the time-activity curve,"[7]; lung, 5 to 20 min, baseline",29.6 SUV • min
same,Area under the time-activity curve,"[7]; lung, 5 to 20 min, pre-blocked with PBR28 5 mg/kg i.v.",18.3 SUV • min
same,Time at which uptake declined to 50% of peak,[7]; other organs,≤ 5 min
same,Area under the time-activity curve lower in pre-blocked than in baseline scans,"[7]; peripheral organs (heart, lung, spleen, kidney), 5 to 20 min",38 – 76%
same,Area under the time-activity curve,"[7]; spleen, 5 to 20 min, baseline",87.1 SUV • min
same,Area under the time-activity curve,"[7]; spleen, 5 to 20 min, pre-blocked with PBR28 5 mg/kg i.v.",20.6 SUV • min
same,Peak uptake of radioactivity in brain,[8]; after blockade with PBR28 5 mg/kg i.v.,3.43 SUV
same,Peak uptake of radioactivity in brain,[8]; baseline,1.64 SUV
COc1ccccc1CN(C(C)=O)c1cnccc1Oc1ccccc1 [PBR28],Ki,[1]; binders,6.1 ± 6.4 nM
same,Ki,[1]; non-binders,67 nM and 67.4 nM
same,Ki,[9],0.94 nM
CC(=O)N(Cc1ccccc1O[11CH3])c1cnccc1Oc1ccccc1 [[^11C]PBR28],Share of uptake in monkey brain that is specific,"[5]; ref Imaizumi et al., 2008",More than 90%
same,Uptake lower in non-binders than in binders,"[6]; all five organs with high densities of TSPO (lung, heart, brain, kidney, spleen)",50% to 75%
same,Organ uptake (area under time-activity curve),"[6]; brain, binders (n = 5)",27.3 ± 3.4 SUV • min
same,Organ uptake (area under time-activity curve),"[6]; brain, non-binders (n = 5)",13.8 ± 1.3 SUV • min
same,Organ uptake (area under time-activity curve),"[6]; heart, binders (n = 5)",72.3 ± 10.3 SUV • min
same,Organ uptake (area under time-activity curve),"[6]; heart, non-binders (n = 5)",29.7 ± 4.7 SUV • min
same,Organ uptake (area under time-activity curve),"[6]; kidney, binders (n = 5)",109.3 ± 12.9 SUV • min
same,Organ uptake (area under time-activity curve),"[6]; kidney, non-binders (n = 5)",33.4 ± 15.5 SUV • min
same,Organ uptake (area under time-activity curve),"[6]; lung, binders (n = 5)",44.9 ± 6.5 SUV • min
same,Organ uptake (area under time-activity curve),"[6]; lung, non-binders (n = 5)",13.6 ± 2.0 SUV • min
same,Organ uptake (area under time-activity curve),"[6]; spleen, binders (n = 5)",131.6 ± 19.3 SUV • min
same,Organ uptake (area under time-activity curve),"[6]; spleen, non-binders (n = 5)",34.1 ± 11.0 SUV • min
same,Decrease of area under the curve by pharmacological blockade,[10]; brain,42%
same,Decrease of area under the curve by pharmacological blockade,[10]; kidney,50%
same,Decrease of area under the curve by pharmacological blockade,[10]; lung,70%
COc1ccccc1CN(C(C)=O)c1cnccc1Oc1ccccc1 [[^3H]PBR28] [listing 1 of 2 here],"Specific binding, fold lower in non-binders than in binders","[1]; eight non-binders vs ten binders, single radioligand concentration",36 fold
same,"Affinity for TSPO, fold lower in non-binders than in binders",[1]; leukocyte membranes,more than ten-fold lower affinity
same,Bmax,[1]; [11],16.9 ± 8.0 pmol / mg protein
same,Kd,[1]; [11],1.8 ± 0.6 nM
same,Specific Binding,[1]; binders,7.2 ± 2.2 pmol / mg protein
COc1ccccc1CN(C(C)=O)c1cnccc1Oc1ccccc1 [[^3H]PBR28] [listing 2 of 2 here],Substrate for transporter,[2],neither [^3H]PK 11195 nor [^3H]PBR8 was a substrate
same,Substrate for transporter,[3],neither [^3H]PK 11195 nor [^3H]PBR8 was a substrate
same,Substrate for transporter,[4],neither [^3H]PK 11195 nor [^3H]PBR8 was a substrate
